Measured values published in ChEMBL document CHEMBL4350970, “Rational Design of 5-(4-(Isopropylsulfonyl)phenyl)-3-(3-(4-((methylamino)methyl)phenyl)isoxazol-5-yl)pyrazin-2-amine (VX-970, M6620): Optimization of Intra- and Intermolecular Polar Interactions of a New Ataxia Telangiectasia Mutated and Rad3-Related (ATR) Kinase Inhibitor” (J Med Chem, 2019).
In brackets after ≈: the same amount, converted by molar mass. Activity calls are given as the source filed them. No cut-off for these calls is given here.

Experiments:
[1] = biological target: DNA-dependent protein kinase catalytic subunit (Homo sapiens, UniProt P78527); assay: Inhibition of purified recombinant human full-length DNA-PK using EPPLSQEAFADLWKKK peptide as substrate measured after 2 hrs in presence of [gamma-33P] ATP by microbeta liquid scintillation counting analysis
Procedure, shortened: (§1)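 Radiometric phosphate incorporation assay with full-length kinase (ATR and ATM made in-house; DNA-PK purchased) premixed with buffer and target peptide. Compound added in DMSO over a range of concentrations, final DMSO 7%. Started with [γ-33P]ATP at 25 °C. Stopped with phosphoric acid (final 100 mM) and ATP (final […]), captured on phosphocellulose, washed with 100 mM phosphoric acid, then scintillation counted. Dose-response fitting.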

[2] = biological target: T1, Serine/threonine-protein kinase ATR (Homo sapiens, UniProt Q13535); assay: Inhibition of recombinant human full-length N-terminal Flag epitope-tagged ATR expressed in HEK293T cells using ASELPASQPQPFSAKKK peptide as substrate measured after 24 hrs in presence of [gamma-33P] ATP by microbeta liquid scintillation counting analysis; procedure, shortened: as §1
[3] = biological target: Serine-protein kinase ATM (Homo sapiens, UniProt Q13315); assay: Inhibition of full-length ATM (unknown origin) using DPSVEPPLSQETFSDKKK peptide as substrate measured after 24 hrs in presence of [gamma-33P] ATP by microbeta liquid scintillation counting analysis; procedure, shortened: as §1
Serine-protein kinase ATM, sequence (Q13315 whole entry): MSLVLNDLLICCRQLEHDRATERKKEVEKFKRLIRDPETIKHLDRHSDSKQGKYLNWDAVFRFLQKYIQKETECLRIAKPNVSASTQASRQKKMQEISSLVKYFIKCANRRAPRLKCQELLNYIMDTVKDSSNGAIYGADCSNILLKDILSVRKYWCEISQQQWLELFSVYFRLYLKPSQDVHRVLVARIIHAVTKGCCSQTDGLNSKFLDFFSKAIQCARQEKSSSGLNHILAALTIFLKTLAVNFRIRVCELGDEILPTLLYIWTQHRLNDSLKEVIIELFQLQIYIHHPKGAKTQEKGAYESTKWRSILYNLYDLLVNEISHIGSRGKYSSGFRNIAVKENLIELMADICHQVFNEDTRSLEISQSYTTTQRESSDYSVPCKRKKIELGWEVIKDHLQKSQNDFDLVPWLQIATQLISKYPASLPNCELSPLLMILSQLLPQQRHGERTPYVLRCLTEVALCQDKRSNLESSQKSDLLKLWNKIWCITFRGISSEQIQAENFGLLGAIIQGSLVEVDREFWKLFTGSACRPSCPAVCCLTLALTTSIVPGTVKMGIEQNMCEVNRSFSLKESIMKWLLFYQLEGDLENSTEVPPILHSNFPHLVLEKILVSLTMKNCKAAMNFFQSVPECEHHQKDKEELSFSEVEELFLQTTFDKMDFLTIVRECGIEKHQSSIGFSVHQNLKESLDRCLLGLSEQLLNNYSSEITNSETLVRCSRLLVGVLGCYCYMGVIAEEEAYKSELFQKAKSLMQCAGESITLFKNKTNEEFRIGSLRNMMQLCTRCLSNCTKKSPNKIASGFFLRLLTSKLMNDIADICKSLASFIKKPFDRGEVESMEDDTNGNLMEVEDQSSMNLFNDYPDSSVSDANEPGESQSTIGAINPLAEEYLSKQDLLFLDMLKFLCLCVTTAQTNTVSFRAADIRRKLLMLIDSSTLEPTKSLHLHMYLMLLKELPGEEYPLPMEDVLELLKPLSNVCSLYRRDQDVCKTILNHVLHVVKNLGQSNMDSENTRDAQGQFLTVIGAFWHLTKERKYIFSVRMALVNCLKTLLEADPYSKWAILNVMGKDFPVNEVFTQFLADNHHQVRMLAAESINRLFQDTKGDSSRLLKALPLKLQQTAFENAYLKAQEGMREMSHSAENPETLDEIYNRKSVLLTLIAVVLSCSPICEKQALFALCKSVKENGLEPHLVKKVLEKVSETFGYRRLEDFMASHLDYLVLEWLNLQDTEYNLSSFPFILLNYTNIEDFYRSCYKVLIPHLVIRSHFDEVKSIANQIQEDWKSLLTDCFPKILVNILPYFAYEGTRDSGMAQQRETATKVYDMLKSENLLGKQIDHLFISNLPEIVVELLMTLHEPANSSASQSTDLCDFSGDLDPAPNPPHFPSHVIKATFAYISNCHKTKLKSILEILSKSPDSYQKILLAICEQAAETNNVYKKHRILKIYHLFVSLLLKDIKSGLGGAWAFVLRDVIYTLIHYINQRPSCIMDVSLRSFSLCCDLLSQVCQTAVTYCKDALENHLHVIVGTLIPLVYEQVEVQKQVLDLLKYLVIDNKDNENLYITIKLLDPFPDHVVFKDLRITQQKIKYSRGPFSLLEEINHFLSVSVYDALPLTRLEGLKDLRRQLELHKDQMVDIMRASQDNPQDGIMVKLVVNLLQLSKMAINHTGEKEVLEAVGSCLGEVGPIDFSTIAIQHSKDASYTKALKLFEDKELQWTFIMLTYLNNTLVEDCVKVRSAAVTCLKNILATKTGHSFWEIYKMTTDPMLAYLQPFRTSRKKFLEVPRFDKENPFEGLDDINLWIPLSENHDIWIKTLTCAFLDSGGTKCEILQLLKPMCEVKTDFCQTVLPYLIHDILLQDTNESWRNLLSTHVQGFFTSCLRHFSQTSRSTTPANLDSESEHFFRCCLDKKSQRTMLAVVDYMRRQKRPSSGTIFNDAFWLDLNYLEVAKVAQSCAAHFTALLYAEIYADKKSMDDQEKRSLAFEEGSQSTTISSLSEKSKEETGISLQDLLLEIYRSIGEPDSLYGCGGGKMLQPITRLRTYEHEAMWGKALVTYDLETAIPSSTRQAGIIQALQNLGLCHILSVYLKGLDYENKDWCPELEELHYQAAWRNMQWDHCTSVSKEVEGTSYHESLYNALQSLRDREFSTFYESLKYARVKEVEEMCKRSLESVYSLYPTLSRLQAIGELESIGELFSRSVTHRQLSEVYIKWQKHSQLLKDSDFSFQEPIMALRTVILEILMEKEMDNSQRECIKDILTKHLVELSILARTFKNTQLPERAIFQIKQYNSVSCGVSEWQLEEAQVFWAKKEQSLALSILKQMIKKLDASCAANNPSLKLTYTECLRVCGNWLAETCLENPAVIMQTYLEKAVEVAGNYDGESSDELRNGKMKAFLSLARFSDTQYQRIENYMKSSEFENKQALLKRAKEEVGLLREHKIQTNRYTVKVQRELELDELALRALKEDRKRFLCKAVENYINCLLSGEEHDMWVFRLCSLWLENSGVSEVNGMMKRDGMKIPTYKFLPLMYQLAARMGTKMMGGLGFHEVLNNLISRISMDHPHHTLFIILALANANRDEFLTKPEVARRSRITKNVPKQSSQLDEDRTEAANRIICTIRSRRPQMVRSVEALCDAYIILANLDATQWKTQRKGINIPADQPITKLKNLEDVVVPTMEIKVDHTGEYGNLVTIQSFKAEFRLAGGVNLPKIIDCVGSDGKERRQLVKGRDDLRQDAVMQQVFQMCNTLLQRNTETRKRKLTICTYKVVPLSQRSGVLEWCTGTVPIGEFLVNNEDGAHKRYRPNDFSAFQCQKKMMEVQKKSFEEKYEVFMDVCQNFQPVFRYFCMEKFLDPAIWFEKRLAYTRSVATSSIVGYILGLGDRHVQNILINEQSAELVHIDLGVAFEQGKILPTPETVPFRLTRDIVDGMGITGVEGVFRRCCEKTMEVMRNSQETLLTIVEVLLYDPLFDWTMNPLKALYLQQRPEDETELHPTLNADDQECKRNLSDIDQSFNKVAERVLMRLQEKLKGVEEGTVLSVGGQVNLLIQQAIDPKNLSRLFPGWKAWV

[4] = biological target: T1, Serine/threonine-protein kinase ATR; assay: Inhibition of ATR in human HCT116 cells assessed as reduction in histone H2AX phosphorylation by Hoechst staining-based immunofluorescence microscopic analysis; assay type: cell-based
[5] = Aqueous solubility of the compound in PBS incubated overnight by UPLC-MS analysis; assay type: physicochemical
Procedure, shortened: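 Compounds dissolved in DMSO (standard) or in DPBS (10 mM phosphate, 140 mM NaCl) to at most 200 µM. PBS samples sealed, shaken overnight at room temperature, then centrifuged 45 min at 4000 rpm, 22 °C. UV AUC from UPLC-MS compared with the DMSO standard: solubility = AUC(PBS)/AUC(standard) × [standard].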

[6] = test system: HCT-116; assay: Potentiation of cisplatin-induced antiproliferative activity against human HCT116 cells assessed as reduction in cell viability at 500 nM measured after 96 hrs by MTS assay; assay type: functional, cell-based
Procedure, shortened: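 HCT116 cells from ATCC, exponentially growing, plated and left to adhere overnight. Compound and cisplatin added at the indicated concentrations, then incubated 96 h. MTS reagent added and absorbance read at 490 nm after 1 h. Synergy and antagonism assessed with Macsynergy analysis.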

[7] = biological target: Glycogen synthase kinase-3 beta (Homo sapiens, UniProt P49841); assay: Inhibition of human GSK3beta
Glycogen synthase kinase-3 beta, sequence (P49841 whole entry): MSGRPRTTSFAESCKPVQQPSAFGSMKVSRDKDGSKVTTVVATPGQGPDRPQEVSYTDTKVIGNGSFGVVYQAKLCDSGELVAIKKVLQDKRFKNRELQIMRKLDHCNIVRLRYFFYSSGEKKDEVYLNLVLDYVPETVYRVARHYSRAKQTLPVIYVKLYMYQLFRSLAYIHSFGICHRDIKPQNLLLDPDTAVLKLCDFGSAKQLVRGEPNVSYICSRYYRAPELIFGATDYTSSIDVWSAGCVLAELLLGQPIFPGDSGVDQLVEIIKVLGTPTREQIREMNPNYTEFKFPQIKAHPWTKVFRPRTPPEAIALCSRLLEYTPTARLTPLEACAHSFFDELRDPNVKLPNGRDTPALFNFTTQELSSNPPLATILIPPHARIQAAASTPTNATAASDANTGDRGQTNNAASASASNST

[8] = species on record: Homo sapiens; assay: Selectivity ratio of Ki for purified recombinant human full-length DNA-PK to Ki for recombinant human full-length N-terminal Flag epitope-tagged ATR expressed in HEK293T cells
Procedure, shortened: (§2)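 Ratio of Ki values from the radiometric [γ-33P]ATP phosphocellulose-capture assays with full-length kinases: ATM or DNA-PK Ki over ATR Ki.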

[9] = species on record: Homo sapiens; assay: Selectivity ratio of Ki for full-length ATM (unknown origin) to Ki for recombinant human full-length N-terminal Flag epitope-tagged ATR expressed in HEK293T cells; assay type: cell-based; procedure, shortened: as §2
[10] = biological target: Receptor-type tyrosine-protein kinase FLT3 (Homo sapiens, UniProt P36888); assay: Inhibition of human Flt3
[11] = biological target: Mast/stem cell growth factor receptor Kit (Homo sapiens, UniProt P10721, D816H); assay: ATP competitive inhibition of human c-Kit D816H mutant
[12] = biological target: Tyrosine-protein kinase SYK (Homo sapiens, UniProt P43405); assay: Inhibition of human SYK
[13] = biological target: Tyrosine-protein kinase Mer (Homo sapiens, UniProt Q12866); assay: ATP competitive inhibition of human Mer
Tyrosine-protein kinase Mer, sequence (Q12866 whole entry): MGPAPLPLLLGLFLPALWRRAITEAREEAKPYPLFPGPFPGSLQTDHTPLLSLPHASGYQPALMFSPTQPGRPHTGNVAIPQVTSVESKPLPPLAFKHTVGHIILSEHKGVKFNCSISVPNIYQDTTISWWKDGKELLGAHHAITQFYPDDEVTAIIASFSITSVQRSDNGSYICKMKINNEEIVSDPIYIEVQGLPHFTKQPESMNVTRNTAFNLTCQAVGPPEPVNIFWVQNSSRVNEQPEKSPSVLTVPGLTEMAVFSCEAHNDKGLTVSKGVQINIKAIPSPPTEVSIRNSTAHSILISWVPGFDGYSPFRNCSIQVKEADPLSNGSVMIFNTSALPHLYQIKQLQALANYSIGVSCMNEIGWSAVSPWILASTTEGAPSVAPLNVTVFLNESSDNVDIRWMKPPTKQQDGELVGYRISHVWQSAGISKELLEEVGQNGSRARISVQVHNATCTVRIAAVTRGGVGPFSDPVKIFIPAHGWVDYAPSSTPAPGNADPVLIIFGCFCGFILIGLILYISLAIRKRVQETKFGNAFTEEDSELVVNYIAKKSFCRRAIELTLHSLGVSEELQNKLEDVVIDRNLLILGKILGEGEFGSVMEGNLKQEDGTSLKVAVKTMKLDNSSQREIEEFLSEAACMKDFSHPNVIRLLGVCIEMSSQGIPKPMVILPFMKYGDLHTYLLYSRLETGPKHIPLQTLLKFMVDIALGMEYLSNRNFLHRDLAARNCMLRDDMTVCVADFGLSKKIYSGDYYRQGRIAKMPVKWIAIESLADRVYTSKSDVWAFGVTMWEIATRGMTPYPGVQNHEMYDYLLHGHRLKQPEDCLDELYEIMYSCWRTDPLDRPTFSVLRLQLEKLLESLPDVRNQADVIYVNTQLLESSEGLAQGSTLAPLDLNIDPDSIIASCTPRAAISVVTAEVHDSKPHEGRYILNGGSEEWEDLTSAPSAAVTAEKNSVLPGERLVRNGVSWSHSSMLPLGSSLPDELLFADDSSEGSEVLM

[14] = Dissociation constant, pKa of compound; assay type: physicochemical
[15] = Permeability across apical to basolateral side in human Caco2 cells; assay type: ADME, cell-based; settings: Caco-2, read-out: permeability
[16] = test system: HCT-116; assay: Potentiation of cisplatin-induced antiproliferative activity against human HCT116 cells assessed as reduction in cell viability at < 50 nM measured after 96 hrs by MTS assay; assay type: functional, cell-based
Procedure, shortened: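 HCT116 cells plated and left to adhere overnight. Compound and cisplatin added the next day at set concentrations, then incubated 96 h. MTS reagent added; absorbance at 490 nm read after 1 h. Synergy and antagonism assessed by MacSynergy analysis.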

[17] = biological target: Cytochrome P450 2C9 (Homo sapiens, UniProt P11712); assay: Inhibition of CYP2C9 (unknown origin); assay type: ADME
[18] = Volume of distribution at steady state in Sprague-Dawley rat at 10 mg/kg administered as iv infusion for 3 hrs; assay type: ADME, organism-based; settings: in vivo, read-out: Vdss
Procedure, shortened: (§3)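 Male Sprague-Dawley rats (about 200-350 g), catheterized in jugular and femoral veins under isoflurane; n=3. IV infusion at 3.33 mg/kg/h for 3 h (nominal 10 mg/kg, as free base) in 5% Captisol:2.5% mannitol in water. Jugular blood drawn at 0-51 h, centrifuged 3,000 G, 10 min, 4 °C; plasma collected.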

[19] = biological target: Tyrosine-protein kinase ABL1 (Homo sapiens, UniProt P00519, T315I); assay: ATP competitive inhibition of human ABL T315I mutant
[20] = biological target: Voltage-gated inwardly rectifying potassium channel KCNH2 (Homo sapiens, UniProt Q12809); assay: Inhibition of human ERG
[21] = Half life in Sprague-Dawley rat at 10 mg/kg administered as iv infusion for 3 hrs; assay type: ADME, organism-based; settings: in vivo; procedure, shortened: as §3
[22] = biological target: Vascular endothelial growth factor receptor 3 (Homo sapiens, UniProt P35916); assay: ATP competitive inhibition of human Flt4
[23] = biological target: Dual specificity tyrosine-phosphorylation-regulated kinase 2 (Homo sapiens, UniProt Q92630); assay: ATP competitive inhibition of human DYRK2
[24] = biological target: Tyrosine-protein kinase JAK2 (Homo sapiens, UniProt O60674); assay: Inhibition of human JAK2
[25] = biological target: Glycogen synthase kinase-3 alpha (Homo sapiens, UniProt P49840); assay: ATP competitive inhibition of human GSK3alpha
Glycogen synthase kinase-3 alpha, sequence (P49840 whole entry): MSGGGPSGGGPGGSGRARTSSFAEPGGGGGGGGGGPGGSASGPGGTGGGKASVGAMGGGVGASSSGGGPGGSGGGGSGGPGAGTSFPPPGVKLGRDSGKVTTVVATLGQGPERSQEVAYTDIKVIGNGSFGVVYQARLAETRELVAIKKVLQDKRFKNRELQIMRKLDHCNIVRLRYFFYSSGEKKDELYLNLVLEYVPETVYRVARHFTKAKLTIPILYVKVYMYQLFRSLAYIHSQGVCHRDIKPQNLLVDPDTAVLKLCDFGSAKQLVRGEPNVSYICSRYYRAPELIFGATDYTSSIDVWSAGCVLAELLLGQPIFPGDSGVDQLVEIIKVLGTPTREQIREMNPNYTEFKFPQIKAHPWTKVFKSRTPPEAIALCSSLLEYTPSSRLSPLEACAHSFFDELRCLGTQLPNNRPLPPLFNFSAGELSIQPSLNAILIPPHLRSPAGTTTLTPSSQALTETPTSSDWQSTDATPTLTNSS

[26] = biological target: Cytochrome P450 2D6, Homo sapiens (UniProt P10635); assay: Inhibition of CYP2D6 (unknown origin)
[27] = biological target: Receptor-type tyrosine-protein kinase FLT3 (Homo sapiens, UniProt P36888, D835Y); assay: ATP competitive inhibition of human Flt3 D835Y mutant
[28] = biological target: Mitogen-activated protein kinase kinase kinase 9 (Homo sapiens, UniProt P80192); assay: ATP competitive inhibition of human MLK1

Compound: CC(C)S(=O)(=O)c1ccc(-c2cnc(N)c(-c3noc(-c4ccccc4)n3)n2)cc1
- Ki [1]: 4000 nM
- Ki [2]: 5 nM
- Ki [3]: 400 nM
- IC50 [4]: 2300 nM

Compound: CC(C)S(=O)(=O)c1ccc(-c2cnc(N)c(-c3cc(-c4ccc([C@@H](C)N)cc4)no3)n2)cc1
- Ki [1]: 1700 nM
- Ki [2]: 0.53 nM
- Ki [3]: 105 nM
- solubility [5]: 45.1 µM (≈ 20.9 µg/mL)
- IC50 [4]: 130 nM

Compound: CNCc1ccc(-c2cc(-c3nc(-c4ccc(S(=O)(=O)C(C)C)cc4)cnc3N)on2)cc1Cl
- Ki [1]: > 4000 nM
- Ki [2]: 2.4 nM
- Ki [3]: 190 nM
- solubility [5]: 1.36 µM (≈ 0.677 µg/mL)
- IC50 [4]: 130 nM

Compound: CS(=O)(=O)c1ccc(-c2cnc(N)c(C(=O)Nc3ccccc3)n2)cc1
- Activity [6]: Active

Compound: CC(C)S(=O)(=O)c1ccc(-c2cnc(N)c(-c3cc(-c4ccccc4)no3)n2)cc1
- Ki [1]: > 4000 nM
- Ki [2]: 1 to 1.3 nM
- Ki [3]: 1400 nM
- solubility [5]: < 0.3 µM
- Ki [7]: 650 nM
- Ratio Ki [8]: > 1000
- Ratio Ki [9]: > 1000
- IC50 [4]: 1100 nM

Compound: CC(C)S(=O)(=O)c1ccc(-c2cnc(N)c(-c3nnc(-c4ccccc4)s3)n2)cc1
- Ki [1]: > 4000 nM
- Ki [2]: 1 nM
- Ki [3]: > 4000 nM
- Ratio Ki [8]: > 1000
- Ratio Ki [9]: > 1000
- IC50 [4]: 1700 nM

Compound: CC(C)S(=O)(=O)c1ccc(-c2cnc(N)c(-c3nc(-c4ccccc4)no3)n2)cc1
- Ki [1]: > 1600 nM
- Ki [2]: 26 nM
- Ki [3]: 1350 nM
- IC50 [4]: > 2500 nM

Compound: CC(C)S(=O)(=O)c1ccc(-c2cnc(N)c(-c3cn(-c4ccccc4)nn3)n2)cc1
- Ki [1]: > 4000 nM
- Ki [3]: 1300 nM
- IC50 [4]: > 2500 nM

Compound: CC(C)S(=O)(=O)c1ccc(-c2cnc(N)c(C3CC(c4ccccc4)=NO3)n2)cc1 (racemic)
- Ki [1]: > 4000 nM
- Ki [3]: > 4000 nM
- IC50 [4]: > 2500 nM

Compound: CC(C)S(=O)(=O)c1ccc(-c2cnc(N)c(-c3cc(-c4ccccc4)on3)n2)cc1
- Ki [1]: > 4000 nM
- Ki [2]: 2 nM
- Ki [3]: 1300 nM
- Ki [7]: 530 nM
- IC50 [4]: 800 nM

Compound: CC(C)S(=O)(=O)c1ccc(-c2cnc(N)c(-c3cc(-c4ccc([C@H](C)N)cc4)no3)n2)cc1
- Ki [1]: 785 nM
- Ki [2]: 1.24 nM
- Ki [3]: 82 nM
- solubility [5]: 27.9 µM (≈ 12.9 µg/mL)
- IC50 [4]: 300 nM

Compound: CC(C)S(=O)(=O)c1ccc(-c2cnc(N)c(C(=O)Nc3ccccc3)n2)cc1
- Ki [1]: 2800 nM
- Ki [2]: 4 nM
- Ki [3]: 4000 nM
- IC50 [4]: 1030 nM

Compound: CCNCc1ccc(-c2cc(-c3nc(-c4ccc(S(=O)(=O)C(C)C)cc4)cnc3N)on2)cc1
- Ki [1]: 3350 nM
- Ki [2]: 0.21 nM
- Ki [3]: 47 nM
- solubility [5]: 72 µM (≈ 34.4 µg/mL)
- IC50 [4]: 76 nM

Compound: CC(C)S(=O)(=O)c1ccc(-c2cnc(N)c(-c3nnc(-c4ccccc4)o3)n2)cc1
- Ki [1]: 8900 nM
- Ki [2]: 1 nM
- Ki [3]: > 10000 nM
- Ki [7]: 22 nM
- Ratio Ki [8]: > 1000
- Ratio Ki [9]: > 1000
- IC50 [4]: 410 nM

Compound: CC(C)S(=O)(=O)c1ccc(-c2cnc(N)c(-c3ncc(-c4ccccc4)o3)n2)cc1
- Ki [1]: > 4000 nM
- Ki [3]: > 10000 nM
- IC50 [4]: > 2500 nM

Compound: CC(C)S(=O)(=O)c1ccc(-c2cnc(N)c(-c3cnc(-c4ccccc4)o3)n2)cc1
- Ki [1]: > 4000 nM
- Ki [2]: 21 nM
- Ki [3]: > 10000 nM

Compound: CC(C)S(=O)(=O)c1ccc(-c2cnc(N)c(-c3cc(-c4ccc(CN)cc4)no3)n2)cc1
- Ki [1]: > 4000 nM
- Ki [2]: 0.27 nM
- Ki [3]: 115 nM
- solubility [5]: 12.5 µM (≈ 5.62 µg/mL)
- IC50 [4]: > 25000 nM

Compound: CNCc1ccc(-c2cc(-c3nc(-c4ccc(S(=O)(=O)C(C)C)cc4)cnc3N)on2)cc1 [BERZOSERTIB]
- Ki [10]: 130 nM
- Ki [11]: 39 nM
- Ki [12]: 190 nM
- Ki [1]: > 4000 nM
- Ki [13]: 30 nM
- pKa [14]: 8.2
- Ki [3]: 44 nM
- Papp A→B [15]: 7.2 ×10⁻⁶ cm/s
- Activity [16]: Active
- IC50 [17]: > 30000 nM
- Vd [18]: 21 L/kg
- solubility [5]: 52 µM (≈ 24.1 µg/mL)
- Ki [7]: 140 nM
- Ki [19]: 59 nM
- IC50 [20]: 3000 nM
- half-life [21]: 11.6 h
- Ki [22]: 8 nM
- Ki [23]: 26 nM
- Ki [24]: 150 nM
- Ki [25]: 33 nM
- IC50 [26]: > 30000 nM
- Ki [27]: 18 nM
- Ki [28]: 15 nM

Compound: CC(C)S(=O)(=O)c1ccc(-c2cnc(N)c(-c3cc(-c4ccc(CNC5CCOCC5)cc4)no3)n2)cc1
- Ki [1]: > 4000 nM
- pKa [14]: 9.7
- Ki [3]: 189 nM
- solubility [5]: 0.8 µM (≈ 0.427 µg/mL)

Compound: CNCc1ccc(-c2cc(-c3nc(-c4ccc(S(=O)(=O)C(C)C)cc4)cnc3N)on2)c(Cl)c1
- Ki [1]: 2610 nM
- Ki [2]: 0.75 nM
- Ki [3]: 93 nM
- solubility [5]: 4.4 µM (≈ 2.19 µg/mL)
- IC50 [4]: 210 nM
